Assay results published in ChEMBL document CHEMBL1158548, “Tetrahydrochromenoimidazoles as potassium-competitive acid blockers (P-CABs): structure-activity relationship of their antisecretory properties and their affinity toward the hERG channel” (J Med Chem, 2010).
The source made the active and inactive calls. No cut-off for these calls is given here.

Tests used:
[1] = Inhibition of H+/K+ ATPase in hog gastric mucosa by malachite green based competitive binding assay; type: tissue-based, Sus scrofa
Summary of the method: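 Hog gastric mucosa H+/K+-ATPase, isolated enzyme; competitive binding assay run at pH 7.4; pIC50 reported as geometric mean of 4-5 measurements.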

[2] = system: Gastric gland; experiment: Inhibition of acid secretion in New Zealand White rabbit intact gastric glands assessed as [14C]dimethylaminopyridine accumulation by radioactivity; type: functional, tissue-based; settings: Oryctolagus cuniculus
Summary of the method: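 Gastric glands isolated intact from New Zealand rabbits; cellular activity read as reduced accumulation of the weak base 14C-dimethylaminopyridine; pIC50 given as geometric mean of 4-5 determinations.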

[3] = system: Rattus norvegicus; experiment: Inhibition of pentagastrin-stimulated acid secretion in intraduodenally dosed perfused Sprague-Dawley rat Ghosh Schild model; type: functional; settings: intraduodenal
[4] = Octanol/aqueous KCl distribution coefficient, log D at pH 7.4 by potentiometric titration; type: physicochemical
Summary of the method: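 Octanol/aqueous KCl distribution coefficient from potentiometric titrations across pH 2.0-11.0 at 25 °C.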

[5] = Partition coefficient, log D by HPLC; type: physicochemical; settings: octanol/water
Summary of the method: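 logD by reversed-phase HPLC at 37 °C, calibrated with seven reference substances of known logD.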

[6] = Dissociation constant, pKa at pH 2.0 to 11.0 by potentiometric cosolvent titration; type: physicochemical
[7] = molecular target: hERG (KCNH2) (Homo sapiens, UniProt Q12809); experiment: Inhibition of human ERG expressed in CHO-K1 cells at 10 uM by whole-cell patch clamp technique; type: cell-based; settings: CHO-K1 cells that express human ERG
Summary of the method: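 CHO-K1 cells stably transfected with hERG; whole-cell patch clamp recording of tail currents with test compound at 10 μM, three cells per compound; relative block of tail current amplitude given as arithmetic mean.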

[8] = system: Canis familiaris; experiment: Inhibition of pentagastrin-stimulated acid secretion in po dosed Beagle dog fistula model assessed as elevation of intragastric pH after 4 hrs; type: functional, organism-based; settings: Canis lupus familiaris
Summary of the method: (§1)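 Surgically prepared fistula dogs; pentagastrin infused subcutaneously from 1 h after start of pH-metry over 22.5 h; drug or vehicle given orally in capsules 2.5 h after start; intragastric pH recorded continuously for 24 h with combined glass electrode and ambulatory pH meter; duration of pH >5 read from curves.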

[9] = system: Rattus norvegicus; experiment: Inhibition of pentagastrin-stimulated acid secretion in Sprague-Dawley rat Ghosh Schild model at 3 umol/kg, intraduodenally; type: functional; settings: intraduodenal
[10] = system: Canis familiaris; experiment: Inhibition of pentagastrin-stimulated acid secretion in po dosed Beagle dog fistula model assessed as elevation of intragastric pH; type: functional, organism-based; settings: Canis lupus familiaris; summary of the method: as §1
[11] = Clearance in Beagle dog fistula model; type: ADME, organism-based, Canis lupus familiaris; settings: in vivo
[12] = Clearance in Sprague-Dawley rat Ghosh Schild model; type: ADME, organism-based; settings: in vivo
[13] = system: Canis familiaris; experiment: Inhibition of pentagastrin-stimulated acid secretion in Beagle dog fistula model assessed as elevation of intragastric pH at 9 umol/kg, po after 8 hrs; type: functional, organism-based; settings: Canis lupus familiaris; summary of the method: as §1
[14] = Oral bioavailability in Beagle dog fistula model; type: ADME, organism-based, Canis lupus familiaris; settings: in vivo
[15] = Oral bioavailability in Sprague-Dawley rat Ghosh Schild model; type: ADME, organism-based; settings: in vivo
[16] = system: Canis familiaris; experiment: Inhibition of pentagastrin-stimulated acid secretion in po dosed Beagle dog fistula model assessed as elevation of intragastric pH after 2.5 hrs; type: functional, organism-based; settings: Canis lupus familiaris; summary of the method: as §1
[17] = system: Canis familiaris; experiment: Inhibition of pentagastrin-stimulated acid secretion in po dosed Beagle dog fistula model assessed as elevation of intragastric pH after 8 hrs; type: functional, organism-based; settings: Canis lupus familiaris; summary of the method: as §1
[18] = system: Canis familiaris; experiment: Inhibition of pentagastrin-stimulated acid secretion in po dosed Beagle dog fistula model assessed as elevation of intragastric pH after 2 hrs; type: functional, organism-based; settings: Canis lupus familiaris; summary of the method: as §1

Chain of hERG (KCNH2) (Q12809 whole entry): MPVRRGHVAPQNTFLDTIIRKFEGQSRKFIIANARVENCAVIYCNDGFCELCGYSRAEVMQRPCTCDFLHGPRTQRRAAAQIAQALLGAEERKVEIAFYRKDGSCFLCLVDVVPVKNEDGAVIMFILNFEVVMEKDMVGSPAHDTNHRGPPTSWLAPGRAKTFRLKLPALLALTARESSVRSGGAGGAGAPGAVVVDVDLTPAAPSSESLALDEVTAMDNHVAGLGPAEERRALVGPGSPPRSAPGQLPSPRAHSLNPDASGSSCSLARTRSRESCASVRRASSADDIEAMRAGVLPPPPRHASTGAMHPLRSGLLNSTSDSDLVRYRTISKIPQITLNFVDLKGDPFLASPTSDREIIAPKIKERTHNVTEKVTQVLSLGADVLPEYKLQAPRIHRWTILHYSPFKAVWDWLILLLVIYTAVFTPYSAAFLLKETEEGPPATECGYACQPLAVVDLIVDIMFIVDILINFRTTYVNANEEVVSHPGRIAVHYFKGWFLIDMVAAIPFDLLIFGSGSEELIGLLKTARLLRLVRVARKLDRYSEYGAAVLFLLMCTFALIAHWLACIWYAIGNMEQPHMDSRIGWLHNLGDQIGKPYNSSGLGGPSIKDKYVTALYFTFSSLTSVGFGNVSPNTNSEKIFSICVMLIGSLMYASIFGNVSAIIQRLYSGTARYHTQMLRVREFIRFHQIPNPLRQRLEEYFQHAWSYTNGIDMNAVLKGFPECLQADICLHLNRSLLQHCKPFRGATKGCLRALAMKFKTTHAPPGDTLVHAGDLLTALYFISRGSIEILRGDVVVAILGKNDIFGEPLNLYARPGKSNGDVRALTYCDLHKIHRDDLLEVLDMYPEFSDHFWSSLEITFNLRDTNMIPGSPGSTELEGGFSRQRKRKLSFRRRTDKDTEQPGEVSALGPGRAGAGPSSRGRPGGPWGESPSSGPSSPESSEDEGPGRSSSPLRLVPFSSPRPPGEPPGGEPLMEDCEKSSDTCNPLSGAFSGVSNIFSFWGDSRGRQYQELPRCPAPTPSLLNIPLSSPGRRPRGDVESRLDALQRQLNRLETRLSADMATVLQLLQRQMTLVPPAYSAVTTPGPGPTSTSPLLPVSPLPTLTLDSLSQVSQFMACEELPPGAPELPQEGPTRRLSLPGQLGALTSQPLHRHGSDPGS

Row | Compound | pIC50 [1] | IC50 [2] | logD [4] | logD [5] | pKa ([6]; read-out: pKa) | pKa [6] | clearance [11] | clearance [12] | bioavailability [14] | bioavailability [15] | ED50 [3] | inhibition at 10 µM [7] | Activity [8] | inhibition in vivo at 3 µmol/kg [9] | Activity [10] | Activity [13] | Activity [16] | Activity [17] | Activity [18]
1 | Cc1cc(Cl)ccc1[C@@H]1CCc2c(C(=O)N(C)C)cc3c(nc(C)n3C)c2O1 | 6.1 | 0.2 µM | 3.4 | 3.2 | 5.59 |  |  |  |  |  | 0.1 µmol/kg | -6% | Active |  |  |  |  |  | 
2 | Cc1ccccc1[C@@H]1CCc2c(C(=O)N(C)C)cc3c(nc(C4CC4)n3C)c2O1 |  |  | 2.84 | 3.3 | 5.28 |  |  |  |  |  | 0.1 µmol/kg | 6% |  |  | inactive |  |  |  | 
3 | Cc1ccccc1[C@@H]1CCc2c(C(=O)N(C)C)cc3c(nc(C)n3C)c2O1 | 5.3 | 0.794 µM |  | 2.8 |  | 5.68 | 4.67 mL/min/kg | 21 mL/min/kg | 72% | 64% | 0.23 µmol/kg | 33% |  |  |  | Active |  |  | 
4 | Cc1ccccc1[C@@H]1CCc2c(C(=O)N3CCC3C(N)=O)cc3c(nc(C)n3C)c2O1 (some centres not stated) | 4.6 |  |  | 2.3 |  |  |  |  |  |  | 3 µmol/kg | 7% |  | 22% |  |  |  |  | 
5 | Cc1nc2c3c(c(C(=O)N(C)C)cc2n1C)CC[C@@H](c1ccc(F)cc1)O3 | 5.3 | 1 µM | 2.36 | 2.7 | 5.65 |  |  |  |  |  | 0.1 µmol/kg | 28% |  |  |  |  |  |  | 
6 | Cc1nc2c3c(c(C(=O)N(C)C)cc2n1C)CC[C@@H](c1ccccc1C1CC1)O3 | 4.8 | 3.16 µM | 3.18 | 3.1 | 5.63 |  |  |  |  |  | 1.5 µmol/kg | 18% |  |  |  |  |  |  | 
7 | Cc1cc(Cl)ccc1[C@@H]1CCc2c(C(=O)N3CCC3)cc3c(nc(C)n3C)c2O1 | 5.2 | 0.398 µM | 3.43 | 3.2 | 5.49 |  |  |  |  |  | 0.15 µmol/kg | 48% |  |  |  |  |  |  | 
8 | Cc1nc2c3c(c(C(=O)N(C)C)cc2n1C)CC[C@@H](c1ccc2ccccc2c1)O3 | 4.1 | 63.1 µM | 3.37 | 3.2 | 5.57 |  |  |  |  |  | 3 µmol/kg | 65% |  |  |  |  |  |  | 
9 | CNC(=O)c1cc2c(nc(C)n2C)c2c1CC[C@@H](c1ccc(Cl)cc1C)O2 | 4.9 | 0.794 µM | 3.46 | 3.1 | 5.6 |  |  |  |  |  | 0.15 µmol/kg | 45% |  |  |  |  |  | Active | 

The next lines start with results.

Row | pIC50 [1] | IC50 [2] | logD [4] | logD [5] | pKa ([6]; read-out: pKa) | pKa [6] | clearance [11] | clearance [12] | bioavailability [14] | bioavailability [15] | Compound | ED50 [3] | inhibition at 10 µM [7] | Activity [8] | inhibition in vivo at 3 µmol/kg [9] | Activity [10] | Activity [13] | Activity [16] | Activity [17] | Activity [18]
10 | 4.9 | 79.4 µM |  | 2.5 |  |  |  |  |  |  | Cc1ccccc1[C@@H]1CCc2c(C(=O)N3CC(C(=O)N(C)C)C3)cc3c(nc(C)n3C)c2O1 | 3 µmol/kg | 6% |  | 36% |  |  |  |  | 
11 | 4.6 | 1 µM |  | 2.8 |  | 5.62 |  |  |  |  | CC(=O)CNC(=O)c1cc2c(nc(C)n2C)c2c1CC[C@@H](c1ccccc1C)O2 | 0.3 µmol/kg | 63% |  |  | inactive |  |  |  | 
12 | 4.7 | 79.4 µM |  | 2.5 |  |  |  |  |  |  | Cc1ccccc1[C@@H]1CCc2c(C(=O)N3CC(C)(O)C3)cc3c(nc(C)n3C)c2O1 | 3 µmol/kg | 1% |  | 10% |  |  |  |  | 
13 | 5.4 | 1.26 µM |  | 3 |  |  |  |  |  |  | CCc1ccccc1[C@@H]1CCc2c(C(=O)N(C)C)cc3c(nc(C)n3C)c2O1 | 0.5 µmol/kg | 11% |  |  | inactive |  |  |  | 
14 | 6 | 0.398 µM | 3.66 | 3.3 | 5.36 |  |  |  |  |  | Cc1nc2c3c(c(C(=O)N(C)C)cc2n1C)CC[C@@H](c1ccc(Cl)cc1Cl)O3 | 0.3 µmol/kg | 59% |  |  |  |  |  |  | 
15 | 5.1 | 2.51 µM |  | 2.7 |  | 5.7 |  |  |  |  | CNC(=O)c1cc2c(nc(C)n2C)c2c1CC[C@@H](c1ccccc1C)O2 | 0.25 µmol/kg | 3% |  |  |  |  | Active |  | 
16 | 5.2 | 0.631 µM |  | 2.9 |  | 5.66 |  |  |  |  | COC1CN(C(=O)c2cc3c(nc(C)n3C)c3c2CC[C@@H](c2ccccc2C)O3)C1 | 0.3 µmol/kg | 18% |  |  | Active |  |  |  | 
17 | 5.4 | 0.501 µM | 3.42 | 3.2 | 5.48 |  |  |  |  |  | COC1CN(C(=O)c2cc3c(nc(C)n3C)c3c2CC[C@@H](c2ccc(Cl)cc2C)O3)C1 | 0.4 µmol/kg | 95% |  |  |  |  |  |  | 
18 | 5.1 | 0.398 µM | 2.92 | 2.9 | 5.59 |  |  |  |  |  | Cc1nc2c3c(c(C(=O)N(C)C)cc2n1C)CC[C@@H](c1ccc(Cl)cc1)O3 | 0.15 µmol/kg | 84% |  |  | Active |  |  |  | Active
19 | 4.7 | 15.8 µM | 1.9 | 2.6 | 5.61 |  |  |  |  |  | COCc1ccccc1[C@@H]1CCc2c(C(=O)N(C)C)cc3c(nc(C)n3C)c2O1 | 1.6 µmol/kg | 7% |  |  |  |  |  |  | 
20 | 5.59 | 1.95 µM | 2.82 | 2.8 | 5.66 |  |  |  |  |  | Cc1nc2c3c(c(C(=O)N(C)C)cc2[nH]1)CC[C@@H](c1ccccc1C)O3 | 0.5 µmol/kg | 11% |  |  |  |  |  |  | 
